ChEMBL document CHEMBL3751754, “In vitro efficacy of 2,N-bisarylated 2-ethoxyacetamides against Plasmodium falciparum” (Bioorg Med Chem Lett, 2016)

Assays:
[1] = Bio-transformation in human liver microsomes at 25 uM after 30 mins by LC-MS analysis; format: ADME; details: read-out: Drug metabolism
Procedure, shortened: (§1)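 Test compound at 25 µM with pooled human liver microsomes (0.5 mg/mL total protein) in 0.1 M sodium phosphate, pH 7.4. An NADPH-regenerating system was included (1.25 mM NADP+, 3.3 mM glucose-6-phosphate, 3.3 mM MgCl2). Reaction was started with glucose-6-phosphate dehydrogenase (1 unit/mL final). Parent remaining at various time points was measured by LC-MS. Half-life assumed first-order decay; values from one experiment.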

[2] = system: Plasmodium falciparum; test: Resistant index, ratio of IC50 for chloroquine, quinine and pyrimethamine-resistant Plasmodium falciparum W2 to IC50 for mefloquine-resistant Plasmodium falciparum D6; format: functional
Procedure, shortened: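 Index is W2 IC50 divided by D6 IC50. Each IC50 is from inhibition of [3H]hypoxanthine uptake in a single experiment.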

[3] = system: Plasmodium falciparum; test: Antiplasmodial activity against chloroquine, quinine and pyrimethamine-resistant Plasmodium falciparum W2 assessed as inhibition of [3H]-hypoxanthine uptake after 48 hrs by liquid scintillation counting analysis; format: functional, organism-based
Procedure, shortened: (§2)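 IC50 from inhibition of [3H]hypoxanthine uptake by P. falciparum W2 or D6 parasites. Values come from a single experiment.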

[4] = system: Plasmodium falciparum; test: Antiplasmodial activity against mefloquine-resistant Plasmodium falciparum D6 assessed as inhibition of [3H]-hypoxanthine uptake after 48 hrs by liquid scintillation counting analysis; format: functional, organism-based; procedure, shortened: as §2
[5] = Half life in human liver microsomes at 25 uM by LC-MS analysis; format: ADME; procedure, shortened: as §1
[6] = Half life in mouse liver microsomes at 25 uM by LC-MS analysis; format: ADME

metabolised at 0.5 h, 25 µM [1] [%]	SMILES	Ratio IC50 [2]	IC50 [3] [µM]	IC50 [4] [µM]	half-life at 25 µM [5] [min]	half-life at 25 µM [6] [min]
100	O=C(/C=C/c1cnc2ccccc2c1)c1cc(Cl)ccc1Cl	–	–	–	–	–
100	O=C(/C=C/c1ccnc2ccccc12)c1ccc(Cl)c(Cl)c1	–	–	–	–	–
–	CCOC(C(=O)Nc1ccc(Cl)cc1Cl)c1cnc2ccccc2c1 (stereo not drawn)	0.43	2	4.5	> 60	> 60
–	CCOC(C(=O)Nc1cccc2ncccc12)c1ccc(Cl)c(Cl)c1 (stereo not drawn)	–	> 27	> 27	–	–
–	CCOC(C(=O)Nc1ccc2ncccc2c1)c1ccc(Cl)cc1Cl (stereo not drawn)	0.92	14	15	–	–
–	CCOC(C(=O)Nc1ccnc2ccccc12)c1ccc(Cl)cc1Cl (stereo not drawn)	1	15	14	–	–
–	CCOC(C(=O)Nc1cc(Cl)ccc1Cl)c1ccnc2ccccc12 (stereo not drawn)	1	15	14	–	–
–	CCOC(C(=O)Nc1cnc2ccccc2c1)c1ccc(Cl)c(Cl)c1 (stereo not drawn)	–	5.9	13	–	–
–	CCOC(C(=O)Nc1ccc(Cl)c(Cl)c1)c1ccnc2ccccc12 (stereo not drawn)	0.8	12	15	–	–
–	CCOC(C(=O)Nc1ccnc2ccccc12)c1cc(Cl)ccc1Cl (stereo not drawn)	1.2	14	12	–	–
–	CCOC(C(=O)Nc1cccc2cccnc12)c1ccc(Cl)c(Cl)c1 (stereo not drawn)	0.84	16	20	–	–
–	CCOC(C(=O)Nc1cccc2ncccc12)c1ccc(Cl)cc1Cl (stereo not drawn)	–	> 27	> 27	–	–
–	CCOC(C(=O)Nc1ccc(Cl)c(Cl)c1)c1cnc2ccccc2c1 (stereo not drawn)	0.71	13	18	–	–
–	CCOC(C(=O)Nc1ccc2ccccc2n1)c1ccc(Cl)c(Cl)c1 (stereo not drawn)	0.76	15	19	–	–
–	CCOC(C(=O)Nc1cccc2cccnc12)c1cc(Cl)ccc1Cl (stereo not drawn)	–	> 27	14	–	–
–	CCOC(C(=O)Nc1ccc2ccccc2n1)c1ccc(Cl)cc1Cl (stereo not drawn)	0.88	14	15	–	–
–	CCOC(C(=O)Nc1cnc2ccccc2c1)c1ccc(Cl)cc1Cl (stereo not drawn)	2.7	27	9.8	–	–
–	CCOC(C(=O)Nc1cc(Cl)ccc1Cl)c1cnc2ccccc2c1 (stereo not drawn)	1.1	14	14	–	–
–	CCOC(C(=O)Nc1ccnc2ccccc12)c1ccc(Cl)c(Cl)c1 (stereo not drawn)	0.53	1.7	3.2	27	30
–	CCOC(C(=O)Nc1cccc2ncccc12)c1cc(Cl)ccc1Cl (stereo not drawn)	1.4	15	11	–	–
–	CCOC(C(=O)Nc1ccc2ncccc2c1)c1ccc(Cl)c(Cl)c1 (stereo not drawn)	–	9.1	7.7	–	–
–	CCOC(C(=O)Nc1ccc2ncccc2c1)c1cc(Cl)ccc1Cl (stereo not drawn)	–	> 17	> 17	–	–
–	CCOC(C(=O)Nc1cccc2cccnc12)c1ccc(Cl)cc1Cl (stereo not drawn)	–	> 27	> 27	–	–
–	CCOC(C(=O)Nc1ccc2ccccc2n1)c1cc(Cl)ccc1Cl (stereo not drawn)	–	> 27	19	–	–
–	CCOC(C(=O)Nc1ccc(Cl)cc1Cl)c1ccnc2ccccc12 (stereo not drawn)	0.26	1.8	6.9	> 60	> 60
–	CCOC(C(=O)Nc1cnc2ccccc2c1)c1cc(Cl)ccc1Cl (stereo not drawn)	1.4	9.6	6.7	27	9
100	O=C(/C=C/c1ccnc2ccccc12)c1cc(Cl)ccc1Cl	–	–	–	–	–

SMILES	metabolised at 0.5 h, 25 µM [1] [%]	Ratio IC50 [2]	IC50 [3] [µM]	IC50 [4] [µM]	half-life at 25 µM [5] [min]	half-life at 25 µM [6] [min]
CCOC(C(=O)Nc1ccc(Cl)cc1)c1ccc(Cl)cc1 (stereo not drawn)	0	1.5	11	7.3	–	–
O=C(/C=C/c1ccc(Cl)cc1)c1ccc(Cl)cc1 [4',4-DICHLOROCHALCONE]	85	2	5.3	2.6	–	–
